The record followed here is article PMC4111568 (Bioorganic & medicinal chemistry, 2011).

Molecules are shown by their SMILES.

The experiment relates to CWR22rv-1 cells. In words: Cell death of CWR22rv-1 prostate cancer cells. To be noted: 25 μM, after 24 h. In kind it is cell-based, human. The method, boiled down:
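CWR22Rv1 cells were seeded at 300,000 cells/well in RPMI 1640 with 10% FBS, 2.5 mM L-glutamine and penicillin-streptomycin at 37 °C, 5% CO2, then serum-starved overnight. Test compound (DMSO stock, diluted in serum-free RPMI) was applied in triplicate for 24–72 h. Cells were trypsinised, fixed in 70% ethanol, treated with RNase (5 μg/mL), stained with propidium iodide (50 μg/mL), and DNA content/cell-cycle fractions were measured by flow cytometry.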

Regarding `CCCCCCCC(O)(C(N)=O)c1cccc(Cl)c1` (racemic) [(±)-1, 2-(3-chlorophenyl)-2-hydroxynonanamide], the cell death result is “marginal effects”.
